Data from ChEMBL document CHEMBL1156265, “Furo[2,3-b]pyridine-based cannabinoid-1 receptor inverse agonists: synthesis and biological evaluation. Part 1” (Bioorg Med Chem Lett, 2010).
pIC50: −log10 of the molar value.

Columns and labels:
[1] = Bioavailability in dog; assay type: ADME, organism-based, Canis lupus familiaris; conditions: in vivo
In short: (§1)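 PK in dog and rhesus macaque. Bioavailability, plasma clearance (mL/min/kg) and terminal half-life derived from plasma drug levels.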

[2] = Plasma clearance in dog; assay type: ADME, organism-based, Canis lupus familiaris; in short: as §1
[3] = Half life in rat; assay type: ADME, organism-based; conditions: in vivo
[4] = Drug level in rat brain at 1 mg/kg, iv after 4 hrs; assay type: ADME, organism-based; set-up: dose 1 mg/kg, route intravenous; conditions: read-out: Drug uptake
[5] = Ratio of drug level in brain to plasma in rat at 1 mg/kg, iv after 4 hrs; assay type: ADME, organism-based; set-up: dose 1 mg/kg, route intravenous
[6] = Plasma clearance in rhesus monkey; assay type: ADME, organism-based, Macaca mulatta; in short: as §1
[7] = Plasma clearance in rat; assay type: ADME, organism-based
[8] = Drug level in rat plasma at 1 mg/kg, iv after 4 hrs; assay type: ADME, organism-based; set-up: dose 1 mg/kg, route intravenous; conditions: read-out: Drug uptake
Rattus norvegicus [9] = test: Reduction of body weight in DIO rat assessed as weight change at 0.1 mg/kg, po after 18 hrs; assay type: functional
In short: (§2)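 Acute study in diet-induced obese rats. A single oral dose was given and rats were monitored for 18 h. Food intake suppression and body weight change were measured relative to vehicle-treated controls.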

Rattus norvegicus [10] = test: Reduction of body weight in DIO rat assessed as weight change at 0.3 mg/kg, po after 18 hrs; assay type: functional; in short: as §2
[11] = Half life in rhesus monkey; assay type: ADME, organism-based, Macaca mulatta; conditions: in vivo; in short: as §1
Rattus norvegicus [12] = test: Suppression of food intake in DIO rat at 0.1 mg/kg, po relative to control; assay type: functional; in short: as §2
[13] = Bioavailability in rat; assay type: ADME, organism-based; conditions: in vivo
[14] = Half life in dog; assay type: ADME, organism-based, Canis lupus familiaris; conditions: in vivo; in short: as §1
[15] = Bioavailability in rhesus monkey; assay type: ADME, organism-based, Macaca mulatta; conditions: in vivo; in short: as §1
Cannabinoid receptor 2 = Cannabinoid receptor 2 (Homo sapiens, UniProt P34972); test: Inhibition of human CB2 receptor
Cannabinoid receptor 2, sequence (P34972 whole entry): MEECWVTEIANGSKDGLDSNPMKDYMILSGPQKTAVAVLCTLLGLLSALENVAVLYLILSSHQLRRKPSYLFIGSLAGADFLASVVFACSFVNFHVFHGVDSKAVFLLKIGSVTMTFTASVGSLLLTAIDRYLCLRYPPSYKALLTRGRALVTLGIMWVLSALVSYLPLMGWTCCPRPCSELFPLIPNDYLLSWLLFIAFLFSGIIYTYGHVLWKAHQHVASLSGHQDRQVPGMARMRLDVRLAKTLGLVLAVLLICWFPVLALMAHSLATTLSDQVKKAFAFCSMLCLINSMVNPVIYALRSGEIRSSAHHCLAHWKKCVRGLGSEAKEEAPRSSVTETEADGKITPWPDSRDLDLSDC

Rattus norvegicus [16] = test: Suppression of food intake in DIO rat at 0.3 mg/kg, po relative to control; assay type: functional; in short: as §2
Cannabinoid receptor 1 = Cannabinoid receptor 1 (Homo sapiens, UniProt P21554); test: Inhibition of human CB1 receptor
Cannabinoid receptor 1, sequence (P21554 whole entry): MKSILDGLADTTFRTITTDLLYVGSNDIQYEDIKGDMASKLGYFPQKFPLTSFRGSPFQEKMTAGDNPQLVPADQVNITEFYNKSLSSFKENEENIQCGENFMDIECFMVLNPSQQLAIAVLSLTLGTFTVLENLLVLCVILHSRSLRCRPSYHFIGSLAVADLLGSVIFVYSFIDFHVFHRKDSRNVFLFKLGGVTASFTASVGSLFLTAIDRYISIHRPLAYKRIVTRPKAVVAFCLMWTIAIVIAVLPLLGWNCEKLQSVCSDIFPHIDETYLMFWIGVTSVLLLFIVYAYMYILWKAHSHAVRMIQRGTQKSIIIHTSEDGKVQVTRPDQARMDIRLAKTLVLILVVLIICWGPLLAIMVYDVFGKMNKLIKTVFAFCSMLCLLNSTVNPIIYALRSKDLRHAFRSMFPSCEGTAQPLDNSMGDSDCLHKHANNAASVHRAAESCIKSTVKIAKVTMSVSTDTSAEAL

## CC(=O)Nc1c(C(=O)C(C)(C)O)oc2nc(-c3ccccc3Cl)c(-c3ccc(Cl)cc3)cc12
[1]
  bioavailability: 87%
[2]
  clearance: 5 mL/min/kg
[3]
  half-life: 4.8 h
[4]
  concentration at 4 h: 56 nM
[5]
  Kp at 4 h: 0.77
[6]
  clearance: 2.8 mL/min/kg
[7]
  clearance: 16 mL/min/kg
[8]
  concentration at 4 h: 72 nM
Rattus norvegicus [9]
  Activity: -1 g
Rattus norvegicus [10]
  Activity: -1 g
[11]
  half-life: 45 h
Rattus norvegicus [12]
  Activity: 28%
[13]
  bioavailability: 61%
[14]
  half-life: 26 h
[15]
  bioavailability: 100%
Cannabinoid receptor 2
  pIC50: 5.27
Rattus norvegicus [16]
  Activity: 41%
Cannabinoid receptor 1
  pIC50: 8.27
